Assay results as given in article PMC10127574 (ACS chemical biology, 2015).

Key:
[1] = target: T1, cysteine-free form of IDE (CF-IDE) (Homo sapiens, UniProt P14735, C819S, form not given); test: IDE activity assay with FRET1 using cysteine-free IDE; format: biochemical; conditions: read-out: ki CF-IDE
T1 sequence (P14735 42-1019 C819S): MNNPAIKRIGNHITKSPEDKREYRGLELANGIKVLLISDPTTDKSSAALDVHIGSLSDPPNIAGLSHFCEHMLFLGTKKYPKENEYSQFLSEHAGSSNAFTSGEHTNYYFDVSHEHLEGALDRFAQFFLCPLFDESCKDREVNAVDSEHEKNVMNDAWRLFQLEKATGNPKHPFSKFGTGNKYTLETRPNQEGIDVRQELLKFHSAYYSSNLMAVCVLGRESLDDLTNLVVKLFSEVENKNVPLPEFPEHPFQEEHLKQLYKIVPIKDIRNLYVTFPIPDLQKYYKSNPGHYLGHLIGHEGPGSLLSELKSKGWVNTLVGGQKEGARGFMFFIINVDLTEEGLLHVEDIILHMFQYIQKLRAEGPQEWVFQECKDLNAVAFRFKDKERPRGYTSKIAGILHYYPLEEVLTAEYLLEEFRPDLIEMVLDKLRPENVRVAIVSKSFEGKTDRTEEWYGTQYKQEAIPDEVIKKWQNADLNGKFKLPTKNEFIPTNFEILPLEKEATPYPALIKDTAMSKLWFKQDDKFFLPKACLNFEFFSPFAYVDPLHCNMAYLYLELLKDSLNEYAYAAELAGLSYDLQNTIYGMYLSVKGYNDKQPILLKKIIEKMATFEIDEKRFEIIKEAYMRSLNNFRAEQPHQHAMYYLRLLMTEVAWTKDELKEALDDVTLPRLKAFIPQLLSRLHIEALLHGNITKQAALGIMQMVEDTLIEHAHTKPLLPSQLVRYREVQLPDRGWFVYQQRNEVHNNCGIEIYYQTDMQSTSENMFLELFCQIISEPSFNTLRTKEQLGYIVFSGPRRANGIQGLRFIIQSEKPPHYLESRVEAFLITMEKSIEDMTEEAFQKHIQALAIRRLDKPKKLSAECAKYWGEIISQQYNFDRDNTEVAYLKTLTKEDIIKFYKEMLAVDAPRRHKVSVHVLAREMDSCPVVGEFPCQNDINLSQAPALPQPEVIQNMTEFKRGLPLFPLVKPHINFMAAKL

[2] = tested on: HEK-293 cells; test: luminescence-based HEK cell viability; parameters: species or system human; conditions: up to 100 μM
[3] = target: T2, intracellular pools of IDE (Mus musculus, UniProt Q9JHR7); test: intracellular IDE activity in BV-2 cells; format: cell-based; conditions: 30 μM, 16 h, cell extracts
T2 sequence (Q9JHR7 1-1019): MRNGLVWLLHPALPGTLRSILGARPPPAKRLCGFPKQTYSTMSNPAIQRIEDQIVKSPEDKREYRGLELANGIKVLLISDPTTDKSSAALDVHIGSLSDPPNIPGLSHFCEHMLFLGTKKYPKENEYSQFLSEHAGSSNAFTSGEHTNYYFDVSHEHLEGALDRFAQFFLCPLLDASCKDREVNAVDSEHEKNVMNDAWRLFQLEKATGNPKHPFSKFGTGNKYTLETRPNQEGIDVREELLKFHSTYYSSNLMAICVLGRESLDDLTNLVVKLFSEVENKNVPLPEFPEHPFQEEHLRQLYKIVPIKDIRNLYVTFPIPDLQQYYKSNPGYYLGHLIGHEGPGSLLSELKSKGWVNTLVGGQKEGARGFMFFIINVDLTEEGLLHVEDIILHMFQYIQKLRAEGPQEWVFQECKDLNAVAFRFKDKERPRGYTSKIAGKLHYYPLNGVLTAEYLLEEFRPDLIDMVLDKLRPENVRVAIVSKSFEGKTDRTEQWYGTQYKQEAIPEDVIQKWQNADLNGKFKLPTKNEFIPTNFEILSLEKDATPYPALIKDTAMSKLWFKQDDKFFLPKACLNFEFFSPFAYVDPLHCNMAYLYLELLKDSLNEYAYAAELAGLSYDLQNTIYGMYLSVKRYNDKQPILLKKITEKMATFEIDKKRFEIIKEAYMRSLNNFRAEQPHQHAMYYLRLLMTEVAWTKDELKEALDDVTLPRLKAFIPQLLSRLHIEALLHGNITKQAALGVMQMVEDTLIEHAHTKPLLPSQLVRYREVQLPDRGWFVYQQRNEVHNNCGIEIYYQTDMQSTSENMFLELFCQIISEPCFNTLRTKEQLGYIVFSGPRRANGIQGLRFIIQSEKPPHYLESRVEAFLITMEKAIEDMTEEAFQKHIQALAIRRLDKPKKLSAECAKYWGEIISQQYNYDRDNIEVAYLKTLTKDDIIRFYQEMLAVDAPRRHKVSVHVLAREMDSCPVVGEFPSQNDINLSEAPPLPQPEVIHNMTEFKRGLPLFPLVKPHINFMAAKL
Outline: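 BV-2 cells were treated 16 h with 30 μM compound, then conditioned medium was collected. Cells were washed in PBS, lysed hypotonically in 50 mM Tris-HCl at 4 °C, extruded through a needle and centrifuged. Extracts were diluted 1:200 (v:v). Activity was measured by avidin-agarose precipitation Aß degradation assay with FAßB. Mean ± SEM, 3 replications.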

[4] = liver microsome stability, mouse; format: in vitro ADME; conditions: mouse liver microsomes

- Ki [1]: 8.37 µM
- inhibition of intracellular pools of IDE in BV-2 cells [3]: does not affect
- Liver microsome stability, Mouse [4]: 24 min
SMILES: O=c1c2cc(F)ccc2sn1-c1cc(S(=O)(=O)N2CCOCC2)ccc1N1CCOCC1 [Compound 8, 5-fluoro-2-(2-morpholin-4-yl-5-morpholin-4-ylsulfonylphenyl)-1,2-benzothiazol-3-one]
- toxicity in cells [2]: no toxicity
